Data: ChEMBL document CHEMBL2069294, “Synthesis and evaluation of hybrid drugs for a potential HIV/AIDS-malaria combination therapy” (Bioorg Med Chem, 2012)
Active and inactive are the calls of the source. The rule behind the calls is not given here.

Columns and labels:
[1] = test system: Plasmodium falciparum; assay: Antiplasmodial activity against Plasmodium falciparum NF54 assessed as reduction in stage IV and V gametocyte formation at IC50 level incubated for 48 hrs measured 7 days post compound wash by Giemsa staining; format: functional, organism-based
[2] = Selectivity index, ratio of CC50 for human HeLa cells to IC50 for VSV-G pseudotyped HIV1 lentiviral particles; format: functional
How it was run: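 Ratio of HeLa MTT CC50 to IC50 in the 48 h VSV-G-pseudotyped HIV-1 reporter assay in HeLa cells.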

[3] = Selectivity index, ratio of CC50 for human HeLa cells to IC50 for Plasmodium falciparum 3D7 ring stage cells; format: functional
How it was run: (§1)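 Ratio of HeLa MTT CC50 to Malstat IC50 against the stated P. falciparum strain (ring-stage, triplicate, 1% parasitemia).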

[4] = test system: Plasmodium falciparum; assay: Antiplasmodial activity against drug resistant Plasmodium falciparum Dd2 ring stage cells assessed as reduction parasitemia by Malstat assay; format: functional, organism-based
[5] = test system: Human immunodeficiency virus 1; assay: Antiviral activity against VSV-G pseudotyped HIV1 lentiviral particles infected in human HeLa cells incubated for 48 hrs by spectrofluorometry; format: functional, organism-based
[6] = test system: HeLa; assay: Cytotoxicity against human HeLa cells by MTT assay; format: cell-based
How it was run: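 MTT reduction assay on HeLa cells (DMEM, 10% heat-inactivated FCS) with serial dilutions; CC50 taken as concentration giving 50% growth inhibition, ± SEM.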

[7] = test system: Plasmodium falciparum; assay: Antiplasmodial activity against Plasmodium falciparum 3D7 ring stage cells assessed as reduction parasitemia by Malstat assay; format: functional, organism-based
[8] = Selectivity index, ratio of CC50 for human HeLa cells to IC50 for Plasmodium falciparum Dd2 ring stage cells; format: functional; how it was run: as §1
[9] = Prodrug release in buffer assessed as dihydroartemisinin level; format: physicochemical
[10] = Prodrug release in buffer assessed as azidothymidine level; format: physicochemical
[11] = test system: Plasma; assay: Drug metabolism in C57/BL6 mouse plasma assessed as azidothymidine level at 20 mg/kg, po dissolved in Pheroid formulation; format: ADME, organism-based; parameters: dose 20 mg/kg, route oral; settings: in vivo
How it was run: (§2)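 Male C57/BL6 mice given 20 mg/kg by oral gavage (200 µl) in 10% DMSO (resuspended precipitate) or Pheroid vesicles; tail blood at 30–480 min (DMSO) or 10–420 min (Pheroid), plasma separated; parent, AZT and DHA quantified by LC–MS/MS after acetonitrile extraction with deoxythymidine internal standard, calibration in plasma.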

[12] = Cmax in C57/BL6 mouse plasma at 20 mg/kg, po dissolved in Pheroid formulation; format: ADME, organism-based; parameters: dose 20 mg/kg, route oral; how it was run: as §2
[13] = test system: Blood; assay: Drug metabolism in C57/BL6 mouse blood assessed as dihydroartemisinin level at 20 mg/kg, po dissolved in Pheroid formulation; format: ADME, organism-based; parameters: dose 20 mg/kg, route oral; settings: in vivo; how it was run: as §2
[14] = Drug metabolism in C57/BL6 mouse liver microsomes measured after 15 mins; format: ADME, Microsome; settings: read-out: Drug metabolism
How it was run: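 Compound at 1 µM final incubated at 37 °C with mouse liver microsomes (0.2 mg/ml protein) in phosphate buffer pH 7.4; started with 1 mM NADPH; aliquots at 0, 15, 30, 45 min quenched in cold acetonitrile; parent remaining (% of time zero) and released AZT/DHA measured by LC–MS/MS.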

[15] = test system: Plasma; assay: Drug metabolism in C57/BL6 mouse plasma assessed as azidothymidine level at 20 mg/kg, po dissolved in 10% DMSO; format: ADME, organism-based; parameters: dose 20 mg/kg, route oral; settings: in vivo; how it was run: as §2
[16] = test system: Plasma; assay: Drug metabolism in C57/BL6 mouse plasma assessed as dihydroartemisinin level at 20 mg/kg, po dissolved in Pheroid formulation; format: ADME, organism-based; parameters: dose 20 mg/kg, route oral; settings: in vivo; how it was run: as §2
[17] = test system: Human immunodeficiency virus 1; assay: Antiviral activity against HIV1 NL43 infected din human MT4 cells pre-incubated in presence of compound for 48 hrs followed by TZM cells infection with compound treated virus supernatant by X-gal staining based microscopy; format: functional, organism-based; settings: Human immunodeficiency virus 1, NL43, TZM
How it was run: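 MT4 co-culture with NL43 HIV-1 preincubated 4 h at 37 °C, then compounds in DMSO added at six concentrations for 48 h; cell-free supernatant used to infect TZM cells in triplicate; after 2 days cells fixed (acetone/ethanol), X-Gal stained 2–4 h, blue cells counted; uninfected and untreated-infected wells set as 100% and 0% activity.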

[18] = test system: Blood; assay: Drug metabolism in C57/BL6 mouse blood assessed as dihydroartemisinin level at 20 mg/kg, po dissolved in 10% DMSO; format: ADME, organism-based; parameters: dose 20 mg/kg, route oral; settings: in vivo; how it was run: as §2
[19] = test system: Mus musculus; assay: Toxicity in Plasmodium […] N infected in C57/BL6 mouse assessed as parasitemia at 20 mg/kg, po dosed 30 mins post parasite infection and same dose repeated on days 1, 2 and 3 post infection measured on parasitemia day 2 to 7; format: organism-based; parameters: dose 20 mg/kg, route oral; settings: in vivo, 0.5 h
How it was run: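 Infected mice dosed orally at 20 mg/kg on days 0–3 (first dose 30 min after intraperitoneal infection); death of treated infected mice before day 6 counted as toxic death; parasitemia followed on Giemsa smears to day 7.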

[20] = test system: Blood; assay: Drug metabolism in C57/BL6 mouse blood assessed as azidothymidine level at 20 mg/kg, po dissolved in 10% DMSO; format: ADME, organism-based; parameters: dose 20 mg/kg, route oral; settings: in vivo; how it was run: as §2
[21] = test system: Blood; assay: Drug metabolism in C57/BL6 mouse blood assessed as azidothymidine level at 20 mg/kg, po dissolved in Pheroid formulation; format: ADME, organism-based; parameters: dose 20 mg/kg, route oral; settings: in vivo; how it was run: as §2
[22] = test system: Plasma; assay: Drug metabolism in C57/BL6 mouse plasma assessed as dihydroartemisinin level at 20 mg/kg, po dissolved in 10% DMSO; format: ADME, organism-based; parameters: dose 20 mg/kg, route oral; settings: in vivo; how it was run: as §2
[23] = Human immunodeficiency virus 1, HeLa, 48 h, read-out: IC50
[24] = Plasmodium falciparum, 3D7, read-out: IC50

SMILES | Ratio CC50/IC50 [2] | Ratio CC50/IC50 [3] | IC50 [4] [nM] | IC50 [5, 23] [nM] | IC50 [6] [nM] | IC50 [7, 24] [nM] | Ratio CC50/IC50 [8] | IC50 ([5]; hela) | also measured
COc1cc(NC(C)CCCN)c2ncccc2c1 (stereo not drawn) | – | – | – | – | – | – | – | – | inhibition [1]: Active
Cc1cn([C@H]2C[C@H](N=[N+]=[N-])[C@@H](CO)O2)c(=O)n(Cc2cccc(Nc3ccnc4cc(Cl)ccc34)c2)c1=O | >56.8 | >625 | 220 | 1760 | > 100000 | 160 | >454.5 | – | –
CCN(CC)CCCC(C)Nc1ccnc2cc(Cl)ccc12 (stereo not drawn) [CHLOROQUINE] | – | – | – | 12500 | > 100000 | – | – | – | –
NCCNc1ccnc2cc(Cl)ccc12 | – | 2114.7 | – | – | 63400 | 30 | 275.8 | Not Active | –
Cc1cn([C@H]2C[C@H](NC(=O)NCCCCCNc3ccnc4cc(Cl)ccc34)[C@@H](CO)O2)c(=O)[nH]c1=O | – | >19.3 | 8020 | – | > 100000 | 5180 | >12.5 | Not Active | –
C[C@H]1[C@@H](O)O[C@@H]2O[C@@]3(C)CC[C@H]4[C@H](C)CC[C@@H]1[C@@]24OO3 [ARTENIMOL] | – | >3333.3 | 10 | – | > 100000 | 30 | – | Not Active | inhibition [1]: Active
CCOC(=O)C(=O)N[C@H]1C[C@H](n2cc(C)c(=O)[nH]c2=O)O[C@@H]1CO[Si](c1ccccc1)(c1ccccc1)C(C)(C)C | – | 5.75 | 12100 | – | 64000 | 11100 | 5.3 | Not Active | –
OCCNc1ccnc2cc(Cl)ccc12 | – | >45.5 | 1720 | – | > 100000 | 2200 | >58.1 | Not Active | –
Cc1cn([C@H]2C[C@H](NC(=O)CC3CCC4(CC3)OOC3(OO4)C4CC5CC(C4)CC3C5)[C@@H](CO)O2)c(=O)[nH]c1=O (stereo partly drawn) | – | 106.3 | 100 | – | 23400 | 220 | 233.8 | Not Active | –
Cc1cn([C@H]2C[C@H](NC(=O)C(=O)NCCCCCNc3ccnc4cc(Cl)ccc34)[C@@H](CO)O2)c(=O)[nH]c1=O | – | >51.5 | 10600 | – | > 100000 | 1940 | >9.5 | Not Active | –
Cc1cn([C@H]2C[C@H](NC(=O)CC3CCC4(CC3)OOC3(OO4)C4CC5CC(C4)CC3C5)[C@@H](CO[Si](c3ccccc3)(c3ccccc3)C(C)(C)C)O2)c(=O)[nH]c1=O (stereo partly drawn) | – | >370.4 | 190 | – | > 100000 | 270 | >526.3 | Not Active | –
Cc1cn([C@H]2C[C@H](NC(=O)C(=O)NCCCCCNc3ccnc4cc(Cl)ccc34)[C@@H](CO[Si](c3ccccc3)(c3ccccc3)C(C)(C)C)O2)c(=O)[nH]c1=O | 31.8 | 75.4 | 80 | 900 | 28600 | 380 | 358.1 | – | –
OCc1cccc(Nc2ccnc3cc(Cl)ccc23)c1 | – | >70.4 | 1460 | – | > 100000 | 1420 | >68.5 | Not Active | –
Cc1cn([C@H]2C[C@H](N=[N+]=[N-])[C@@H](CO)O2)c(=O)[nH]c1=O [ZIDOVUDINE] | – | – | – | 40 | > 100000 | – | – | – | IC50 [7]: Not Active
NCCCCCNc1ccnc2cc(Cl)ccc12 | – | >435.7 | 230 | – | 56600 | 130 | >246.3 | Not Active | –
Cc1nnc(C(=O)NC(C)(C)c2nc(C(=O)NCc3ccc(F)cc3)c(O)c(=O)n2C)o1 [RALTEGRAVIR] | >10000 | – | – | 10 | > 100000 | – | – | – | IC50 [7]: Not Active
Cc1cn([C@H]2C[C@H](N=[N+]=[N-])[C@@H](CO)O2)c(=O)n(CCNc2ccnc3cc(Cl)ccc23)c1=O | >14 | >217.4 | 650 | 7150 | > 100000 | 460 | >153.8 | – | –
Cc1cn([C@H]2C[C@H](NC(=O)NCCNc3ccnc4cc(Cl)ccc34)[C@@H](CO[Si](c3ccccc3)(c3ccccc3)C(C)(C)C)O2)c(=O)[nH]c1=O | – | 64.3 | 340 | – | 23800 | 370 | 69.9 | Not Active | –
Cc1cn([C@H]2C[C@H](n3cc(CO[C@H]4O[C@@H]5O[C@@]6(C)CC[C@H]7[C@H](C)CC[C@@H]([C@H]4C)[C@@]57OO6)nn3)[C@@H](CO)O2)c(=O)[nH]c1=O | >9 | >370.4 | 100 | 11100 | > 100000 | 270 | >1000 | – | –
Cc1cn([C@H]2C[C@H](NC(=O)NCCNc3ccnc4cc(Cl)ccc34)[C@@H](CO)O2)c(=O)[nH]c1=O | – | >28.3 | 31600 | – | > 100000 | 3530 | >3.2 | Not Active | –
Cc1cn([C@H]2C[C@H](NC(=O)NCCCCCNc3ccnc4cc(Cl)ccc34)[C@@H](CO[Si](c3ccccc3)(c3ccccc3)C(C)(C)C)O2)c(=O)[nH]c1=O | 4.6 | 62.3 | 80 | 7920 | 36100 | 580 | 451.6 | – | –
Cc1cn([C@H]2C[C@H](N=[N+]=[N-])[C@@H](CO[C@H]3O[C@@H]4O[C@@]5(C)CC[C@H]6[C@H](C)CC[C@@H]([C@H]3C)[C@@]46OO5)O2)c(=O)[nH]c1=O | >35 | >3333.3 | 10 | 2860 | > 100000 | 30 | >10000 | – | inhibition [1]: Active; Drug metabolism [9]: Not Active; Drug metabolism [10]: Active; Drug metabolism [11]: Active; Cmax [12]: 40 ng/mL; Drug metabolism [13]: Not Active; metabolised at 0.25 h [14]: > 90%; Drug metabolism [15]: Not Active; Drug metabolism [16]: Active; IC50 [17]: 486 nM; Drug metabolism [18]: Not Active; Activity [19]: Non-toxic; Drug metabolism [20]: Active; Drug metabolism [21]: Active; Drug metabolism [22]: Active
